Key:
Escherichia coli K-12 [1] = assay: Effect on Escherichia coli K-12 ER2738 biofilm formation at 400 uM after 24 hrs by crystal violet reporter assay relative to control; assay type: functional; settings: ER2738, 24 h
Method in brief: (§1)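 Initial single-concentration screen for effect on biofilm development. Bacteria were incubated statically with or without compound for 24 h. Medium and planktonic cells were removed and wells were water-washed. Attached biofilm was stained with crystal violet, washed, and the stain was solubilized in ethanol and read at A540. Results were expressed relative to untreated control as means of three experiments.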

Escherichia coli K-12 [2] = assay: Effect on Escherichia coli K-12 ER2738 biofilm formation by crystal violet reporter assay relative to control; assay type: functional, organism-based
Method in brief: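 E. coli biofilm development was measured under static conditions by crystal violet reporter assay. Cultures were grown with or without compound for 24 h, then planktonic cells and medium were removed and wells were water-washed. Biofilm was stained with crystal violet, and the retained dye was ethanol-solubilized and quantified at A540 against untreated control.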

[3] = Toxicity in sheep RBC assessed as induction of hemolysis; assay type: cell-based, Ovis aries; settings: erythrocyte
Escherichia coli K-12 [4] = assay: Dispersion of preformed Escherichia coli K-12 ER2738 biofilm by crystal violet reporter assay relative to control
Acinetobacter baumannii = assay: Effect on Acinetobacter baumannii biofilm formation at 400 uM after 24 hrs by crystal violet reporter assay relative to control; assay type: functional; settings: read-out: INH; method in brief: as §1

Row | Structure (SMILES) | inhibition at 400 µM (Escherichia coli K-12 [1]) [%] | inhibition at 400 µM (Acinetobacter baumannii) [%] | further results
1 | CCCCCCCCCCNC(=O)Cn1cc(CCCCCc2c[nH]c(N)n2)nn1 | 58.9 |  | 
2 | Nc1nc(CCCCCc2cn(CC(=O)Nc3ccccc3)nn2)c[nH]1 | -143 |  | 
3 | Nc1nc(CCCCCc2cn(CC(=O)NCCc3ccccc3)nn2)c[nH]1 | -174 |  | 
4 | CCCCCCCCNC(=O)Cn1cc(CCCCCc2c[nH]c(N)n2)nn1.Cl |  |  | IC50 (Escherichia coli K-12 [2]): 13 µM; Activity [3]: 675 µM; EC50 (Escherichia coli K-12 [4]): Not Active
5 | CCCCCCNC(=O)Cn1cc(CCCc2c[nH]c(N)n2)nn1 | -30.3 | 31.4 | 
6 | CCCCCCCCCCNC(=O)Cn1cc(CCCc2c[nH]c(N)n2)nn1.Cl | 90.8 | 28.3 | IC50 (Escherichia coli K-12 [2]): 36.9 µM; Activity [3]: 487 µM; EC50 (Escherichia coli K-12 [4]; Escherichia coli, ER2738, read-out: EC50): 120 µM
7 | CCCCCCCCCCCCCCNC(=O)Cn1cc(CCCc2c[nH]c(N)n2)nn1 | 57.8 | 36.4 | 
8 | CC(C)NC(=O)Cn1cc(CCCc2c[nH]c(N)n2)nn1 | -127 | 13.6 | 
9 | CC(C)(C)NC(=O)Cn1cc(CCCc2c[nH]c(N)n2)nn1 | 17.6 | 21.2 | 
10 | Nc1nc(CCCc2cn(CC(=O)NC3CCCC3)nn2)c[nH]1 | -47.8 | 15.9 | 
11 | Nc1nc(CCCc2cn(CC(=O)NC3CCCCC3)nn2)c[nH]1 | -169 |  | 
12 | Nc1nc(CCCc2cn(CC(=O)N3CCCC3)nn2)c[nH]1 | 2.6 | 6.2 | 
13 | Nc1nc(CCCc2cn(CC(=O)N3CCOCC3)nn2)c[nH]1 | -183 | 30.3 | 
14 | Nc1nc(CCCc2cn(CC(=O)Nc3ccccc3)nn2)c[nH]1 | -142 | 23 | 
15 | Cl.Nc1nc(CCCc2cn(CC(=O)NCc3ccccc3)nn2)c[nH]1 |  | 19.5 | Activity [3]: > 800 µM
16 | Nc1nc(CCCc2cn(CC(=O)NCCc3ccccc3)nn2)c[nH]1 | -41.8 | 20.8 | 
17 | Nc1nc(CCCc2cn(CC(=O)NCCCc3ccccc3)nn2)c[nH]1 | -176 | 23.2 | 
18 | COc1ccc(NC(=O)Cn2cc(CCCc3c[nH]c(N)n3)nn2)cc1 | -169 |  | 
19 | COc1ccc(CNC(=O)Cn2cc(CCCc3c[nH]c(N)n3)nn2)cc1 | -19.9 | 17.5 | 
20 | COc1ccc(CCNC(=O)Cn2cc(CCCc3c[nH]c(N)n3)nn2)cc1.Cl |  | 8.5 | Activity [3]: > 800 µM
